Source: ChEMBL document CHEMBL1140861, “Short antisense oligonucleotides with novel 2'-4' conformationaly restricted nucleoside analogues show improved potency without increased toxicity in animals” (J Med Chem, 2009)
Each block holds one compound with its values, some of them ahead of it. Calls of active or inactive are those of the source. No cut-off for these calls is given here.

Tests used:
[1] = tested on: Mus musculus; assay: Hepatotoxicity in BALB/c mouse assessed as increase in liver ALT level at 0.5 mg/kg, ip administered twice a week for 3 weeks measured after 72 hrs of last dose; type: toxicity, organism-based; design: dose 0.5 mg/kg, route intraperitoneal; details: in vivo
In short: (§1)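 Male Balb/c mice, 6 weeks old, dosed ip twice weekly for 3 weeks at 0.5, 1.5, 4.7 and 15 mg/kg (two ASOs) or 0.7, 2.3, 7.2 and 23 mg/kg (MOE control); sacrificed 72 h after last dose; ALT, liver PTEN mRNA, liver and spleen weights and body weight gain assessed; ED50 derived; errors as sd.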

[2] = tested on: Mus musculus; assay: Hepatotoxicity in BALB/c mouse assessed as increase in liver ALT level at 1.5 mg/kg, ip administered twice a week for 3 weeks measured after 72 hrs of last dose; type: toxicity, organism-based; design: dose 1.5 mg/kg, route intraperitoneal; details: in vivo; in short: as §1
[3] = tested on: Mus musculus; assay: Hepatotoxicity in BALB/c mouse assessed as increase in liver ALT level at 4.7 mg/kg, ip administered twice a week for 3 weeks measured after 72 hrs of last dose; type: toxicity, organism-based; design: dose 4.7 mg/kg, route intraperitoneal; details: in vivo; in short: as §1
[4] = tested on: Mus musculus; assay: Hepatotoxicity in BALB/c mouse assessed as increase in liver ALT level at 15 mg/kg, ip administered twice a week for 3 weeks measured after 72 hrs of last dose; type: toxicity, organism-based; design: dose 15 mg/kg, route intraperitoneal; details: in vivo; in short: as §1
[5] = tested on: Mus musculus; assay: Toxicity in BALB/c mouse assessed as reduction in body weight at 0.5 mg/kg, ip administered twice a week for 3 weeks measured after 72 hrs of last dose; type: organism-based; design: dose 0.5 mg/kg, route intraperitoneal; details: in vivo; in short: as §1
[6] = tested on: Mus musculus; assay: Toxicity in BALB/c mouse assessed as reduction in body weight at 1.5 mg/kg, ip administered twice a week for 3 weeks measured after 72 hrs of last dose; type: organism-based; design: dose 1.5 mg/kg, route intraperitoneal; details: in vivo; in short: as §1
[7] = tested on: Mus musculus; assay: Toxicity in BALB/c mouse assessed as reduction in body weight at 4.7 mg/kg, ip administered twice a week for 3 weeks measured after 72 hrs of last dose; type: organism-based; design: dose 4.7 mg/kg, route intraperitoneal; details: in vivo; in short: as §1
[8] = tested on: Mus musculus; assay: Toxicity in BALB/c mouse assessed as reduction in body weight at 15 mg/kg, ip administered twice a week for 3 weeks measured after 72 hrs of last dose; type: organism-based; design: dose 15 mg/kg, route intraperitoneal; details: in vivo; in short: as §1
[9] = species on record: Mus musculus; assay: Binding affinity to mouse PTEN mRNA assessed as melting temperature
In short: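 Tm of ASO–RNA duplex, i.e. melting temperature of the ASO hybridised to its complementary RNA.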

[10] = tested on: bEND; assay: Reduction in mouse PTEN mRNA level expressed in mouse bEND cells; type: functional, cell-based
In short: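 bEND mouse brain endothelial cells transfected with ASO using lipofectin; PTEN mRNA reduction measured over a dose range; IC50 taken from dose-response curves.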

[11] = tested on: Mus musculus; assay: Reduction of PTEN mRNA level in ip dosed BALB/c mouse liver after 72 hrs; type: functional
[12] = tested on: Mus musculus; assay: Reduction of PTEN level in ip dosed BALB/c mouse liver at 37 mg/kg by Western blot analysis; type: functional, organism-based; design: dose 37 mg/kg
[13] = tested on: Mus musculus; assay: Metabolic stability in BALB/c mouse liver assessed as antisense oligonucleotide level at 18 mg/kg; type: ADME, organism-based; design: dose 18 mg/kg; details: in vivo
[14] = tested on: Mus musculus; assay: Hepatotoxicity in BALB/c mouse assessed as increase in liver ALT level at 35 mg/kg, ip after 72 hrs; type: toxicity, organism-based; design: dose 35 mg/kg, route intraperitoneal; details: in vivo
In short: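 Single ip injection of 35 mg/kg ASO into male Balb/c mice, 6 weeks old, n = 4 per group, saline control; sacrificed 72 h after dosing and ALT recorded; ANOVA with Tukey's post hoc test.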

Structure (SMILES): COC[C@@H]1O[C@H]2[C@H](n3ccc(=O)[nH]c3=O)O[C@]1(COP(O)(=S)O[C@@H]1[C@H]3O[C@H](COC)[C@]1(COP(O)(=S)OC[C@H]1O[C@@H](n4cnc5c(N)ncnc54)[C@H](O)[C@@H]1OP(O)(=S)OC[C@H]1O[C@@H](n4cc(C)c(=O)[nH]c4=O)[C@H](O)[C@@H]1OP(O)(=S)OC[C@H]1O[C@@H](n4cnc5c(=O)[nH]c(N)nc54)[C@H](O)[C@@H]1OP(O)(=S)OC[C@H]1O[C@@H](n4cnc5c(=O)[nH]c(N)nc54)[C@H](O)[C@@H]1OP(O)(=S)OC[C@H]1O[C@@H](n4ccc(N)nc4=O)[C@H](O)[C@@H]1OP(O)(=S)OC[C@H]1O[C@@H](n4cc(C)c(=O)[nH]c4=O)[C@H](O)[C@@H]1OP(O)(=S)OC[C@H]1O[C@@H](n4cnc5c(=O)[nH]c(N)nc54)[C@H](O)[C@@H]1OP(O)(=S)OC[C@H]1O[C@@H](n4ccc(N)nc4=O)[C@H](O)[C@@H]1OP(O)(=S)OC[C@H]1O[C@@H](n4cnc5c(N)ncnc54)[C@H](O)[C@@H]1OP(O)(=S)OC[C@H]1O[C@@H](n4cnc5c(=O)[nH]c(N)nc54)[C@H](O)[C@@H]1OP(O)(=S)OC[C@]14O[C@@H](n5ccc(N)nc5=O)[C@H](O[C@H]1COC)[C@@H]4OP(O)(=S)OC[C@]14O[C@@H](n5ccc(=O)[nH]c5=O)[C@H](O[C@H]1COC)[C@@H]4O)O[C@H]3n1ccc(N)nc1=O)[C@H]2O (stereo partly specified)
- Activity [14]: Non-toxic

Structure (SMILES): COC[C@H]1O[C@H]2[C@H](n3ccc(=O)[nH]c3=O)O[C@]1(COP(O)(=S)O[C@H]1[C@H]3O[C@H](COC)[C@]1(COP(O)(=S)OC[C@H]1O[C@@H](n4cnc5c(N)ncnc54)[C@H](O)[C@@H]1OP(O)(=S)OC[C@H]1O[C@@H](n4cc(C)c(=O)[nH]c4=O)[C@H](O)[C@@H]1OP(O)(=S)OC[C@H]1O[C@@H](n4cnc5c(=O)[nH]c(N)nc54)[C@H](O)[C@@H]1OP(O)(=S)OC[C@H]1O[C@@H](n4cnc5c(=O)[nH]c(N)nc54)[C@H](O)[C@@H]1OP(O)(=S)OC[C@H]1O[C@@H](n4ccc(N)nc4=O)[C@H](O)[C@@H]1OP(O)(=S)OC[C@H]1O[C@@H](n4cc(C)c(=O)[nH]c4=O)[C@H](O)[C@@H]1OP(O)(=S)OC[C@H]1O[C@@H](n4cnc5c(=O)[nH]c(N)nc54)[C@H](O)[C@@H]1OP(O)(=S)OC[C@H]1O[C@@H](n4ccc(N)nc4=O)[C@H](O)[C@@H]1OP(O)(=S)OC[C@H]1O[C@@H](n4cnc5c(N)ncnc54)[C@H](O)[C@@H]1OP(O)(=S)OC[C@H]1O[C@@H](n4cnc5c(=O)[nH]c(N)nc54)[C@H](O)[C@@H]1OP(O)(=S)OC[C@]14O[C@@H](n5ccc(N)nc5=O)[C@H](O[C@@H]1COC)[C@@H]4OP(O)(=S)OC[C@]14O[C@@H](n5ccc(=O)[nH]c5=O)[C@H](O[C@@H]1COC)[C@@H]4O)O[C@H]3n1ccc(N)nc1=O)[C@H]2O (stereo partly specified)
- Activity [14]: Non-toxic

The next lines start with results.

- Tm [9]: 58.9 °C
- IC50 [10]: 0.0103 µM
- Stability [13]: 25 µg/g
Structure (SMILES): Cc1cn([C@@H]2O[C@@]3(COP(O)(=S)O[C@H]4[C@H]5O[C@H](C)[C@]4(COP(O)(=S)O[C@H]4C[C@H](n6cc(C)c(=O)[nH]c6=O)O[C@@H]4COP(O)(=S)O[C@H]4[C@@H](O)[C@H](n6cnc7c6N=CNC7N)O[C@@H]4COP(O)(=S)O[C@H]4[C@@H](O)[C@H](n6cnc7c(=O)[nH]c(N)nc76)O[C@@H]4COP(O)(=S)O[C@H]4[C@@H](O)[C@H](n6ccc(N)nc6=O)O[C@@H]4COP(O)(=S)O[C@H]4[C@@H](O)[C@H](n6cnc7c(N)ncnc76)O[C@@H]4COP(O)(=S)O[C@H]4[C@@H](O)[C@H](n6ccc(N)nc6=O)O[C@@H]4COP(O)(=S)O[C@H]4[C@@H](O)[C@H](n6cc(C)c(=O)[nH]c6=O)O[C@@H]4COP(O)(=S)O[C@H]4[C@@H](O)[C@H](n6cnc7c(=O)[nH]c(N)nc76)O[C@@H]4COP(O)(=S)O[C@H]4[C@@H](O)[C@H](n6cnc7c(=O)[nH]c(N)nc76)O[C@@H]4COP(O)(=S)O[C@H]4[C@@H](O)[C@H](n6ccc(N)nc6=O)O[C@@H]4COP(O)(=S)O[C@H]4[C@H]6O[C@H](C)[C@]4(COP(O)(=S)O[C@H]4[C@H]7O[C@H](C)[C@]4(CO)O[C@H]7n4ccc(=O)[nH]c4=O)O[C@H]6n4cc(C)c(N)nc4=O)O[C@H]5n4ccc(=O)[nH]c4=O)[C@@H](C)O[C@@H]2[C@@H]3O)c(=O)nc1N (stereo partly specified)
- Activity [1]: Toxic
- Activity [2]: Toxic
- Activity [3]: Toxic
- Activity [4]: Toxic
- Activity [5]: Toxic
- Activity [6]: Toxic
- Activity [7]: Toxic
- Activity [8]: Toxic
- ED50 [11]: 13 mg/kg
- Activity [12]: Active

- Tm [9]: 57.6 °C
- IC50 [10]: 0.005 µM
Structure (SMILES): COC[C@@H]1O[C@H]2[C@H](n3cc(C)c(N)nc3=O)O[C@]1(COP(O)(=S)O[C@H]1[C@H]3O[C@@H](COC)[C@]1(COP(O)(=S)O[C@H]1C[C@H](n4cc(C)c(=O)[nH]c4=O)O[C@@H]1COP(O)(=S)O[C@H]1[C@@H](O)[C@H](n4cnc5c4N=CNC5N)O[C@@H]1COP(O)(=S)O[C@H]1[C@@H](O)[C@H](n4cnc5c(=O)[nH]c(N)nc54)O[C@@H]1COP(O)(=S)O[C@H]1[C@@H](O)[C@H](n4ccc(N)nc4=O)O[C@@H]1COP(O)(=S)O[C@H]1[C@@H](O)[C@H](n4cnc5c(N)ncnc54)O[C@@H]1COP(O)(=S)O[C@H]1[C@@H](O)[C@H](n4ccc(N)nc4=O)O[C@@H]1COP(O)(=S)O[C@H]1[C@@H](O)[C@H](n4cc(C)c(=O)[nH]c4=O)O[C@@H]1COP(O)(=S)O[C@H]1[C@@H](O)[C@H](n4cnc5c(=O)[nH]c(N)nc54)O[C@@H]1COP(O)(=S)O[C@H]1[C@@H](O)[C@H](n4cnc5c(=O)[nH]c(N)nc54)O[C@@H]1COP(O)(=S)O[C@H]1[C@@H](O)[C@H](n4ccc(N)nc4=O)O[C@@H]1COP(O)(=S)O[C@H]1[C@H]4O[C@@H](COC)[C@]1(COP(O)(=S)O[C@H]1[C@H]5O[C@@H](COC)[C@]1(CO)O[C@H]5n1ccc(=O)[nH]c1=O)O[C@H]4n1cc(C)c(N)nc1=O)O[C@H]3n1ccc(=O)[nH]c1=O)[C@H]2O (stereo partly specified)
- ED50 [11]: 25 mg/kg

- Tm [9]: 50.8 °C
- IC50 [10]: > 0.02 µM
Structure (SMILES): COCCO[C@@H]1[C@H](O)[C@@H](COP(O)(=S)O[C@H]2[C@@H](OCCOC)[C@H](n3ccc(=O)[nH]c3=O)O[C@@H]2COP(O)(=S)O[C@H]2C[C@H](n3cc(C)c(=O)[nH]c3=O)O[C@@H]2COP(O)(=S)O[C@H]2[C@@H](O)[C@H](n3cnc4c3N=CNC4N)O[C@@H]2COP(O)(=S)O[C@H]2[C@@H](O)[C@H](n3cnc4c(=O)[nH]c(N)nc43)O[C@@H]2COP(O)(=S)O[C@H]2[C@@H](O)[C@H](n3ccc(N)nc3=O)O[C@@H]2COP(O)(=S)O[C@H]2[C@@H](O)[C@H](n3cnc4c(N)ncnc43)O[C@@H]2COP(O)(=S)O[C@H]2[C@@H](O)[C@H](n3ccc(N)nc3=O)O[C@@H]2COP(O)(=S)O[C@H]2[C@@H](O)[C@H](n3cc(C)c(=O)[nH]c3=O)O[C@@H]2COP(O)(=S)O[C@H]2[C@@H](O)[C@H](n3cnc4c(=O)[nH]c(N)nc43)O[C@@H]2COP(O)(=S)O[C@H]2[C@@H](O)[C@H](n3cnc4c(=O)[nH]c(N)nc43)O[C@@H]2COP(O)(=S)O[C@H]2[C@@H](O)[C@H](n3ccc(N)nc3=O)O[C@@H]2COP(O)(=S)O[C@H]2[C@@H](OCCOC)[C@H](n3cc(C)c(N)nc3=O)O[C@@H]2COP(O)(=S)O[C@H]2[C@@H](OCCOC)[C@H](n3ccc(=O)[nH]c3=O)O[C@@H]2COP(=O)(O)O)O[C@H]1n1cc(C)c(N)nc1=O (stereo partly specified)
- ED50 [11]: > 45 mg/kg
